The EternaBench riboswitch data

Tested on: MS2 coat protein
Experiment: apparent Kd, MS2 coat protein; higher = weaker binding; RNA-MaP array; FMN 200 µM where present
Method in brief: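 Two titrations, one without ligand and one with constant ligand, were run with SNAP-549-labelled MS2 coat protein from 0.7 or 1.5 nM, doubling to 3 µM. The targets were designs transcribed by stalled E. coli RNA polymerase on Illumina sequencing-chip clusters, in 100 mM Tris-HCl pH 7.5, 80 mM KCl, 4 mM MgCl2, BSA, DTT, yeast tRNA and Tween-20. The apparent Kd is the median of filtered per-cluster binding-curve fits, with green signal normalised to red-channel RNA signal and control-cluster median Fmax.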

[1] = designed as: OFF switch for flavin mononucleotide, no ligand
[2] = ligand present: flavin mononucleotide, designed as: OFF switch for flavin mononucleotide
[3] = designed as: ON switch for flavin mononucleotide, no ligand
[4] = ligand present: flavin mononucleotide, designed as: ON switch for flavin mononucleotide

| Sequence | apparent Kd [1] | apparent Kd [2] | apparent Kd [3] | apparent Kd [4] |
| --- | --- | --- | --- | --- |
| UAAAUGUGAGGAUAUCAGGUGUGCUAGCGAACUGGUACAUCUGAGAAGGCACAUGAGGAUCACCCAUGUUCCUU | 17 nM | 61.5 nM | – | – |
| AGCUACGUUUCGUAGCAGCUAGGUGAGGAUAUUCAAUUUUUCACAUGAGGAUCACCCAUGUAUGUGAAGAAGGCGCCUAGAAAG | – | – | 13.3 nM | 4.77 nM |
| GAAAACGGAGAGGAUAUUUGAGAUCAAAGCUCCAAAGAAGGCUCCACAUGAGGAUCACCCAUGUGGUCUUCAAA | 13.5 nM | 111 nM | – | – |
| AGCCAAGCAGGAUAUGCCCGGGAUAACAUGAGGAUCACCCAUGUGACCGAUUGAUGUCCUGCAGAAGGGCUUGGGA | 15.6 nM | 79.8 nM | – | – |
| CUGAUGUUAGGAUAUCAGGCGCCCGCCACUGGCAAGGCGCAUGAGAAGGGACAUGAGGAUCACCCAUGUAGUAA | 26.3 nM | 55.7 nM | – | – |
| GUGGCUAGUGCAGGAUAUCGGCGCGUGUAGUGUCGAGAAGGGCACAUGAGGAUCACCCAUGUGAUCAAUCACUGCUAAGGCCGC | 5.12 nM | 5.38 nM | – | – |
| AAGUCGUGAGGAUAUACAUGGAUAUACAUUUAUGUGGACCUACAUGAGGAUCACCCAUGUAGAAGGCACGACUA | 196 nM | 93.5 nM | – | – |
| ACUAGAUGAGGAUAUGCAUAUUUUCGUGUUCUUCUAGGUUAACAUGAGGAUCACCCAUGUAGAAGGCGUCUGGA | 19.6 nM | 37.7 nM | – | – |
| GCGUAAUAGGUGUAGCUAGUCAUUCAAGAAGGGUGAAGAACAUGAGGAUCACCCAUGUGGUUUAUACAGGAUAUUGAUAUACGC | – | – | 363 nM | 90.4 nM |
| GAUCAGCUUGUGAGGAUAUCCGGGCAUAAAGGCUAGGAGAAGGUACAUGAGGAUCACCCAUGUAGAGUCCUGGG | 47.9 nM | 58.9 nM | – | – |
| AAGGACUGUAAAUAAGUAGAAAUACAUGAGGAUCACCCAUGUAAGGAUAUCGUCAGGAAUACUGACGAGAAGGUACAUCAGUCC | 14.5 nM | 18.6 nM | – | – |
| AGGUAACAUGAGGAUCACCCAUGUCAGGAUAUCAUGAAGAUUAGAUUAGAGGAGAGGUUGAGAAGGGACUAUAU | 55.6 nM | 49.5 nM | – | – |
| UUAUUUGUACAAGGAUAUCUAUUAUAUUCACAUCCUACAUGAGGAUCACCCAUGUUAUAUAUUUUAGAGAAGGUGUAUUGUCUG | – | – | 29.9 nM | 35.3 nM |
| GUGAAACAUGAGGAUCACCCAUGUGAGGAUAUGUUUUAGUACUGCUGACAGUACAUCUAUAGAAGGCACAAUGG | 34.8 nM | 54.8 nM | – | – |
| AAAAAGUGAUGGUAGGAUAUUGGAAAAGCCACAUGAGGAUCACCCAUGUCAAAAAACCUAAAAAACAAGAAGGGCUGUUAUAAAAA | – | – | 18.5 nM | 14.8 nM |
| ACAUAAAUUCGAGGAUAUCGGUGAUAAAGAAGACGAGAAGGCGAUUUAAGAUAUAUGGUUAAAGACAUGAGGAUCACCCAUGUA | – | – | 32.1 nM | 29.7 nM |
| CAGCUACCCAGUAUGGGUAUUUUUACAGAAGGCCAGGUACAUGAGGAUCACCCAUGUUAAGUUAUGGAGGAUAUGUUAGUGUAU | – | – | 27.9 nM | 7.18 nM |
| AGUGUCAUCGAGAAGGCCUCAACAUGAGGAUCACCCAUGUUGCAAAAUGGGAGGAUAUCGCGCGUUAAAAAACGUUUCGUAGCA | – | – | 38.3 nM | 17.5 nM |
| GAGAGAUAGUAGGAUAUUCUGUACGGGUGACCAGGAGAAGGACUAACAUGAGGAUCACCCAUGUGGCUGGUCAU | 15.9 nM | 16.2 nM | – | – |
| GGAUAGGACAGAGGAUAUACGUGCUAGAGAUACUAGCAAAAUUACCUCACAUGAGGAUCACCCAUGUAGAAGGCUGUCCUAUCG | 5.29 nM | 60.6 nM | – | – |
| AGCUACACCCAGAAGGACAUGAGGAUCACCCAUGUAGGAUAUGGGACACACAGUGCCAUGUAGAGAAAUUACGCUAGUGUAGCG | – | – | 14.3 nM | 8.42 nM |
| GGUGCGUAUGUUAGGAUAUGCUGGUCCUUGGAUCGGCAGAAGGUACAUGAGGAUCACCCAUGUGGUGUCGUUCC | 64.8 nM | 72.4 nM | – | – |
| AAGGACUGUAAAUUAACUCAAAUACAUGAGGAUCACCCAUGUAAGGAUAUCGUCAGGAAUACUGACGAGAAGGUACAUCAGUCC | 15.6 nM | 20.8 nM | – | – |
